Reference: the EternaBench riboswitch data

Tested on: MS2 coat protein
Assay: apparent Kd, MS2 coat protein; higher = weaker binding; RNA-MaP array; FMN 200 µM where present
In short: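 Stalled E. coli RNA polymerase transcribed the designs on Illumina sequencing-chip clusters. SNAP-549-labelled MS2 coat protein was titrated from 0.7 or 1.5 nM, doubling to 3 µM, without and then with constant ligand, in 100 mM Tris-HCl pH 7.5, 80 mM KCl, 4 mM MgCl2, BSA, DTT, yeast tRNA and Tween-20. Per-cluster binding curves were fitted to green signal normalised to red-channel RNA signal and control-cluster median Fmax. The apparent Kd is the median of the filtered fits.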

[1] = designed as: ON switch for flavin mononucleotide, no ligand
[2] = ligand present: flavin mononucleotide, designed as: ON switch for flavin mononucleotide
[3] = designed as: OFF switch for flavin mononucleotide, no ligand
[4] = ligand present: flavin mononucleotide, designed as: OFF switch for flavin mononucleotide

| Sequence | apparent Kd [1] [nM] | apparent Kd [2] [nM] | apparent Kd [3] [nM] | apparent Kd [4] [nM] |
| --- | --- | --- | --- | --- |
| GGGUGAGCUCAAGGAUAUCCAAAAUGGUUACAUGAGGAUCACCCAUGUCCAGGCGAAUAAAGGCCGGAGAAGGUGAGGGCCCUC | 60.2 | 156 | – | – |
| UCGCUGCGAGGAUAUACGUGCGCGCGCUCGCGUUCGCGCGUACAUGAGGAUCACCCAUGUAGAAGGCGCGCUGC | – | – | 13.5 | 13.2 |
| GUAGAGUCAGGAUAUACGAGAUCGAAAGAUCGGCGAUCCAUACAUGAGGAUCACCCAUGUAGAAGGGACUCUAC | – | – | 15.6 | 148 |
| AAGUCGUGAGGAUAUACAUGGAUAUACAUUUAUGUGGACCUACAUGAGGAUCACCCAUGUAGAAGGCACGACUA | – | – | 196 | 93.5 |
| AGAAACUACGAGAAGGACAUGUGAACCUUCAAUUACAUGAGGAUCACCCAUGUAGGAUAUCGUAGUUUCAGGAUCGUGAGAUCA | – | – | 16.7 | 115 |
| UUAGCGUAAGUAAGGAUAUGCUGGUCGAAAGACCAGCAGAAGGUACAUGAGGAUCACCCAUGUGGAUUCGUUAU | – | – | 27.8 | 92.6 |
| GGAUGUCAAAGACAUCCAUAACGAACAUGAGGAUCACCCAUGUAGGAUAUGCUACUCAAAGAGUAGCAGAAGGACAUGUGUCUU | – | – | 30.3 | 150 |
| CGAGUUUUUGAGAAGGCAUAAUAUAUAAUACCACAUGUUUACAUGAGGAUCACCCAUGUUUCCUAUGAGGAUAUCAGAAUAUCG | – | – | 16.1 | 14.4 |
| UGUUGUUCAGGAUAUGAUGUUUUAUACAUGAGGAUCACCCAUGUGGGUCCUGAUUUGGCGUCAGAAGGGAAUGUUG | – | – | 108 | 222 |
| AGCUGGUGACAGCAUCCAUCCUGACAUGAGGAUCACCCAUGUAGAAGGCUGUACGGUUACCGUACAGAGGAUAUACAAUGAUGG | – | – | 10.1 | 22.3 |
| ACAUGUCGUGAGAAGGACGGCGUGCAUAGCGCCGUAGGAUAUCAAGACAUGAGGAUCACCCAUGUACGCGUGUCCCGCCGUGCU | – | – | 38.7 | 303 |
| UUAUACAUUCGAGGAUAUCGGAGAGAGAUCAUUCGAGAAGGCGAUUCAUGAUGUAUUAUCCUGGACAUGAGGAUCACCCAUGUA | 101 | 68.1 | – | – |
| ACCUUACAUGAGGAUCACCCAUGUUAGGAUAUCUCGCUUGCGCAAUCACAACGCAAGCAGAGAAGGGACGCGGG | – | – | 29.1 | 33.4 |
| UCAUCUUGUCGAGGAUAUAUUAACAUGACAUGAGACACAUGAGGAUCACCCAUGUAUUUUUUUUUAUAGAAGGCGACUAUAUGU | 32.6 | 52.9 | – | – |
| CACCGUUACAGAGGAUAUCGUACAUGAGGAUCACCCAUGUAAUAAAUGAGAAUUUCGGAUGUAUGCGAGAAGGCUGGAAUCGGC | – | – | 28.5 | 36.1 |
| UGUAUGUGGGCAGGAUAUACAUGAAUAUAUAUGAUGUAGUAUGAUGUAACAUGAGGAUCACCCAUGUAGAAGGGCCGGUGUAUG | – | – | 165 | 214 |
| GUCGGAAACGACAAGUAGCAAUCGGAGGAUAUUCAUGAAAACAUGAGGAUCACCCAUGUAAAUUGGGAGAAGGCCGAUUGCUAC | 91.6 | 8.48 | – | – |
| AGAUCACAUGAGGAUCACCCAUGUGAGGAUAUGAUACUAUGUACUUCGGUACAUAGUAUCAGAAGGCGCGUGAA | – | – | 29.8 | 42.2 |
| AAAAAACAUGAGGAUCACCCAUGUGAGGAUAUUGGUAUUCAGGGUAUAAUCUCAAUAGCGAGAAGGCGCAUAAA | – | – | 43.6 | 44.3 |
| UCUAAGCGAAUCAAGAUGGAUAGAACAUGAGGAUCACCCAUGUAGGAUAUGCUACACAAAGUGUAGCAGAAGGACAAGCUUAGA | – | – | 25.9 | 36.2 |
| GUUAUUGACAAGAAGGCAAACAUGAGGAUCACCCAUGUUCUACAUGUAUAUUGAGGAUAUUGCCAAUACAUGAGGAUCACCCAG | – | – | 45 | 53.3 |
| GAUCAGCUUGUGAGGAUAUCCGGGCAUAAAGGCUAGGAGAAGGUACAUGAGGAUCACCCAUGUAGAGUCCUGGG | – | – | 47.9 | 58.9 |
| UGUACCGUUGGAACGCGUCGAGUACAUGAGGAUCACCCAUGUCAGGAUAUGUGGCGAAAGGUAGCACAGAAGGGACAUAGAAGA | – | – | 32.6 | 92.3 |
| AAAAAACAUGAGGAUCACCCAUGUAAGGAUAUCUAAAAUAAAAGAAAAAUAAAGAAAAGGAGAAGGUACAAGGA | – | – | 24.5 | 35.1 |
| UAAAAGGCAGGAUAUGCAGGUGACCCGACUCGCCGGGCUAAACAUGAGGAUCACCCAUGUAGAAGGGCCAAAAG | – | – | 15.7 | 43.6 |
| CUUUUGUGAGGAUAUCAGUAGUAAUAAAAUAAAAUAACUACUGAGAAGGCACAUGAGGAUCACCCAUGUUCCUC | – | – | 32 | 145 |
| GUGUAGACAGGAUAUGCUUUGAGCAUAUGAGAGUAUGCUCGACAUGAGGAUCACCCAUGUAGAAGGGUCUACAC | – | – | 12.1 | 12.9 |
| AAGAAGUCAGGAUAUCGUGCUCGUCACUUGCGUGAUGAGUACGAGAAGGGACAUGAGGAUCACCCAUGUAAAGA | – | – | 52.4 | 52.5 |

| Sequence | apparent Kd [1] [nM] | apparent Kd [2] [nM] | apparent Kd [3] [nM] | apparent Kd [4] [nM] |
| --- | --- | --- | --- | --- |
| GACGGUGAUGUAGGAUAUACGCUGGAAUACAGCGUAGAAGGACAUGAGGAUCACCCAUGUAGAGUGUCUCCAAAUAACACCGUC | – | – | 43.5 | 284 |
| UUGGACGUCGUAGGAUAUGUUGGAUAUUCCUACAUGAGGAUCACCCAUGUUGACAUGGAAGAAGGACAGAAGGACGAUGUCCAU | 5.08 | 4.49 | – | – |
| UUAAUUAACAAGAAGGCUUACAUGAGGAUCACCCAUGUUGUACAUGGAUAAAGAGGAUAUUGCUAAUAAUUAUUUUUCUUAAUU | – | – | 92.1 | 57.5 |
| GUAGCUAUCGCAGGAUAUCCUCAGGCGAAAGCCACAUGAGGAUCACCCAUGUAUAUAAAGAAUAUGGAGAAGGGCGAUAGCUAC | 1670 | 185 | – | – |
| UUUUUUGUAGUGAGGAUAUCGUUGAGGAUGUGGAUCGAGAAGGCACAUGAGGAUCACCCAUGUUAGAUGUGGUU | – | – | 262 | 295 |
| AAGGACUGAGGAUAUGCGCGGGCAAGAUCCUCAAUCCCAAAACAUGAGGAUCACCCAUGUAGAAGGCAGAAAUA | – | – | 25.8 | 22.6 |
| AUAUCCGAAGCAGGAUAUCGACGAGGUGUCGAGAUAGAGCGUACUCACAUGAGGAUCACCCAUGUCGAGAAGGGCUAUAGGAUA | – | – | 22.2 | 83.4 |
| AAAUGAUAGUCAGGAUAUAAGUUGGAGCCUCGGUCGCACAUGAGGAUCACCCAUGUGUCUUGGAUUUAGAAGGGACAGAUGGGC | 682 | 648 | – | – |
| CGCAACAUACAGAAGGAGUUAUUGAGAGGUUUACUAGGAUAUGUUCACAUGAGGAUCACCCAUGUCGUUUGGUUUUUUGUUGCG | – | – | 18.4 | 11.2 |
| UUUAUGUCAGGAUAUACAUGAGGAUCACCCAUGUAUAUCUAAAAAUAUACAUGGGAAUGUAGAAGGGACCUCCU | – | – | 53 | 46.3 |
| CAAUGUCAAAAGGAUAUUGCCAGCAUAAAUGGUCGAGAAGGUUUGACAUGAGGAUCACCCAUGUAAUGAACCUG | – | – | 14.6 | 51.2 |
| GUAGUGUAGUGAGGAUAUACGAGAUCGAUAGAUCGGCGAUCCAUUAAUACAUGAGGAUCACCCAUGUAGAAGGCACUUCACUAC | – | – | 6.01 | 70.7 |
| ACAUGACAUGAGGAUCACCCAUGUCGAUAAAAGCAAGGAUAUGGGCCCGAGUCGUUCGGACCAGAAGGUGCGUCUC | 23.6 | 18 | – | – |
| AGCUACACCCAGAAGGACAUGAGGAUCACCCAUGUAGGAUAUGGGACACACAGUGCCAUGUAGAGAAAUUACGCUAGUGUAGCG | 14.3 | 8.42 | – | – |
| ACAUGAGGAUCACCCAUGUAUUACAUGGUUAAGUUUAUUAACAGAAGGCGAAAUUACCACUUUUUCGAGGAUAUGUAUUCUAUA | – | – | 38.2 | 52.7 |
| AAAUUUAACGAAGGAUAUGCUUACAUGAGGAUCACCCAUGUGUGCCUUGUGAUGCUGAUUAGGUUGCAGAAGGUCGUAUACAUA | – | – | 135 | 174 |
| AGUUAAUAUCGAGGAUAUAAGUCUAGGACAUGAGGAUCACCCAUGUAUGUCUUAGAAGGCGAUAUUAACAGCAUGUUACAUGCA | 28.3 | 6.89 | – | – |
| GGUAAAUAAAGAGUACUGUUUUGAACAUGAGGAUCACCCAUGUAGGAUAUGCGAGUUUUGAAUUUGCAGAAGGACAUUUUUAGC | – | – | 19.6 | 20.4 |
| GUUCAACAUGAGGAUCACCCAUGUAGAAGGCGCUCCGACAUUUUGUAGAACGAGGUGGGUGCGGGCGAGGAUAUACGUGGCGCU | – | – | 48.4 | 89.6 |
| CGGUGCUGAGGAUAUACAUGAGGAUCACCCAUGUGUUCUAGCUAGCGUACUGGCAGAUGUAGAAGGCGGUACUG | – | – | 18.2 | 75.7 |
| CCUAUGUGAGGAUAUCACUGGUCUUCUUUUAUUUUUUACAGUGAGAAGGCACAUGAGGAUCACCCAUGUCGGUG | – | – | 107 | 36.4 |
| AAGGACUGUAAAUAAGUAGAAAUACAUGAGGAUCACCCAUGUAAGGAUAUCGUCAGGAAUACUGACGAGAAGGUACAUCAGUCC | – | – | 14.5 | 18.6 |
| UGUGAGUUGAUCUUAGAUCGGAGUACAUGAGGAUCACCCAUGUAGGAUAUUCAAAGACGCAGAUAGAAGAAGGACAUAGGUUUC | – | – | 15.1 | 13.8 |
| UGGAAGAGAAGAGGAUAUCCGUAGAUAACACAUGAGGAUCACCCAUGUAAGAGGGAUAGGUGAUAGGAGAAGGCUUAGAGAGGU | – | – | 15.2 | 14.9 |
| CAUAAGAUAGGAUAUACAGGCCCGUCUUUAUAUUGAUCCCGACAUGAGGAUCACCCAUGUAGAAGGAUCAUAUG | – | – | 13.7 | 15.2 |
| AGGCCGCUACGCCGGCUUCACGCACAGGAUAUGCAGUUACAUGAGGAUCACCCAUGUGGCCAUGUGCAGAAGGGUGGUUCGUGA | 22.1 | 5.44 | – | – |
| CAGGAUAGAGGAUAUACAUAGAUACAGAUUCAUGUGAUCCUACAUGAGGAUCACCCAUGUAGAAGGCUAUCCUG | – | – | 315 | 39.5 |
